The M2OR odorant receptor database
Where a chain is given by its changes, count along the chain named.

What was measured:
Conditions in all cases: stereoisomer not certain
[1] = molecular target: T1, UniProt L7MU75
T1 sequence (whole entry): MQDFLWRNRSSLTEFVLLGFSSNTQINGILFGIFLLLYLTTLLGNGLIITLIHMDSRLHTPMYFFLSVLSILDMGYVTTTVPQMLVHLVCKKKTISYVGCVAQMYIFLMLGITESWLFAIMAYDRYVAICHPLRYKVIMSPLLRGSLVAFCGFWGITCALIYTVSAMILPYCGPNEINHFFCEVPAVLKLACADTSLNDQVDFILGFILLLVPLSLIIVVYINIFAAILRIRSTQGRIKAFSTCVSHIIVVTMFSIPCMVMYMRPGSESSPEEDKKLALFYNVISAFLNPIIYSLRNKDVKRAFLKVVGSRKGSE
Summary of the method: (§1)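 Transient luciferase assays in mammalian cell lines were common, though methods varied by source. The values come from published papers and their supplementary material, with extra details from the original authors when needed. Responsive refers to a measured signal the original authors judged statistically different from baseline, and non-responsive (inactive) to the remainder.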

[2] = molecular target: T2, UniProt L7N210
T2 sequence (whole entry): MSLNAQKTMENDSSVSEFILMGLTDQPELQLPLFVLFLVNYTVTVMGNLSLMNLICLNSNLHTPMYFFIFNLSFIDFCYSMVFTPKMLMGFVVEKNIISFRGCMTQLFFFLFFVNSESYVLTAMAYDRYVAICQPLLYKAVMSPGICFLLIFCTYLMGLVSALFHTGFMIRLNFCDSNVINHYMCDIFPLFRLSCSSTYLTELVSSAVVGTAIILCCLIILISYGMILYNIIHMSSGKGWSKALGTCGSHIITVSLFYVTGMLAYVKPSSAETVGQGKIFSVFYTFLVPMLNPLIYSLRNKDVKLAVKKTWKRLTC
Summary of the method: as §1

[3] = molecular target: T3, UniProt Q3KPB0
T3 sequence (whole entry): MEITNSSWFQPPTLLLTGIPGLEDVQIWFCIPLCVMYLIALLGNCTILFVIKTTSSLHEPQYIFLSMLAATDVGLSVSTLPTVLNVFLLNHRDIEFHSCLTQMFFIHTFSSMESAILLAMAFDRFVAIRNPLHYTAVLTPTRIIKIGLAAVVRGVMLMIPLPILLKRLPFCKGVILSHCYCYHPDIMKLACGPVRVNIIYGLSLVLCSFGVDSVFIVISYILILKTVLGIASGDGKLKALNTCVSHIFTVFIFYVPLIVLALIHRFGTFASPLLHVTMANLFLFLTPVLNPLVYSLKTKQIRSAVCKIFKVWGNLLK
Summary of the method: as §1

[4] = molecular target: T4, UniProt Q3U0P3
T4 sequence (whole entry): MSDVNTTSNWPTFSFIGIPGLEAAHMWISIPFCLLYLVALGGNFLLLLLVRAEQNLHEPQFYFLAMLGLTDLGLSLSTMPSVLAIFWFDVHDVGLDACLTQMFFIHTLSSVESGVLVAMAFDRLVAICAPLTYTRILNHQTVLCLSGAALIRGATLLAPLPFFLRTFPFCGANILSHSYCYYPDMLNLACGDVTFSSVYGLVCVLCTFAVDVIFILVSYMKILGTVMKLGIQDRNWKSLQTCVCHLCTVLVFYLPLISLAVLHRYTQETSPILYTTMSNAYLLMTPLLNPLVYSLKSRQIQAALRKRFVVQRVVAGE
Summary of the method: as §1

[5] = molecular target: T5, UniProt Q7TQU8
T5 sequence (whole entry): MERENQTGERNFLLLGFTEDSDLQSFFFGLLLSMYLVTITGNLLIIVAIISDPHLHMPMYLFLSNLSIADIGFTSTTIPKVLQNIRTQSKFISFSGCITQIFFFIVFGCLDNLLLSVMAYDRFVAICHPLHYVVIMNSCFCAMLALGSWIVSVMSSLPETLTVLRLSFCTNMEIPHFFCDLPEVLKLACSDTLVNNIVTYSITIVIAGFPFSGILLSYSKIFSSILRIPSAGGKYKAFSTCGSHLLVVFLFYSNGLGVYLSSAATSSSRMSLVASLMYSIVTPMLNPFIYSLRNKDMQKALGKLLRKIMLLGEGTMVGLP
Summary of the method: as §1

[6] = molecular target: T6, UniProt Q7TQV4
T6 sequence (whole entry): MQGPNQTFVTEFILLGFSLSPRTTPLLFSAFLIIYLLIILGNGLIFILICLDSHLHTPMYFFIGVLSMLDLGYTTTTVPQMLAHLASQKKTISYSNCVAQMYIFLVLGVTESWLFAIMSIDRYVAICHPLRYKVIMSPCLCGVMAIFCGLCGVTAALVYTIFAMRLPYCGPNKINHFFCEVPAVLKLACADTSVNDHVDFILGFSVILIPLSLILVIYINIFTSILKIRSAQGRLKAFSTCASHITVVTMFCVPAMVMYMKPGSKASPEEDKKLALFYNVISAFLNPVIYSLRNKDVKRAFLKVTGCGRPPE
Summary of the method: as §1

[7] = molecular target: T7, UniProt Q7TR71
T7 sequence (whole entry): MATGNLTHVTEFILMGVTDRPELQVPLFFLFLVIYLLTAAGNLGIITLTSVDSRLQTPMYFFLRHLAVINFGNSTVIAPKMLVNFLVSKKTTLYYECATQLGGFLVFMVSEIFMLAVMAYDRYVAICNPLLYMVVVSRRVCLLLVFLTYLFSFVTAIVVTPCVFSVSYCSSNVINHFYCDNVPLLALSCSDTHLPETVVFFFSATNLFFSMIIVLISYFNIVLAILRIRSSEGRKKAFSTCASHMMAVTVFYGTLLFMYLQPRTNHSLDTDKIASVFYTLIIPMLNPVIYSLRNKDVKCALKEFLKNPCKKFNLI
Summary of the method: as §1

[8] = molecular target: T8, UniProt Q7TR79
T8 sequence (whole entry): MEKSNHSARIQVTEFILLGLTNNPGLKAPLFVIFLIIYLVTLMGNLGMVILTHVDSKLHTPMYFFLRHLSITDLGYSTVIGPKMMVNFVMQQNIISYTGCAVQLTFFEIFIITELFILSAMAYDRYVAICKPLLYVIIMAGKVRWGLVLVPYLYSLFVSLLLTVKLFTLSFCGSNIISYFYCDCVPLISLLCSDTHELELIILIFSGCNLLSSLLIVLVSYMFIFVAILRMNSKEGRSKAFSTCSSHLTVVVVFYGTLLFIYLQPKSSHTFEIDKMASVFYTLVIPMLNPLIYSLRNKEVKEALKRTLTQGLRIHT
Summary of the method: as §1

[9] = molecular target: T9, UniProt Q7TRA3
T9 sequence (whole entry): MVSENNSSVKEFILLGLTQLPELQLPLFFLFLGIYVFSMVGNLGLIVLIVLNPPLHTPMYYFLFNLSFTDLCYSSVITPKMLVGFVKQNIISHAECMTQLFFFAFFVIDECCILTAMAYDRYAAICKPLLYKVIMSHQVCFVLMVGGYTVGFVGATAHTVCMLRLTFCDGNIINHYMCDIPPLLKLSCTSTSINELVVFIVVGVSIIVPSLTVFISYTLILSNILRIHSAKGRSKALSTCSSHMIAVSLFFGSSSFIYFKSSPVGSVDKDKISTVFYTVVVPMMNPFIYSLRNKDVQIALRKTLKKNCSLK
Summary of the method: as §1

[10] = molecular target: T10, UniProt Q7TRE4
T10 sequence (whole entry): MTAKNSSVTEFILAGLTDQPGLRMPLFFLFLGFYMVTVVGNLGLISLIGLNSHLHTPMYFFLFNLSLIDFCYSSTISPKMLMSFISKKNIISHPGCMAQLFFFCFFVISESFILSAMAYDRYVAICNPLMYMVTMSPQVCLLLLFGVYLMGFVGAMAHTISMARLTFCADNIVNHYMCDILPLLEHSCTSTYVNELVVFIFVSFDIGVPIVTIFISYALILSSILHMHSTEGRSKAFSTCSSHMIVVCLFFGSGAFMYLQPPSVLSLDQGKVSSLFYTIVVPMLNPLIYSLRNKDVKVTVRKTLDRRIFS
Summary of the method: as §1

[11] = molecular target: T11, UniProt L7N0P5
T11 sequence (whole entry): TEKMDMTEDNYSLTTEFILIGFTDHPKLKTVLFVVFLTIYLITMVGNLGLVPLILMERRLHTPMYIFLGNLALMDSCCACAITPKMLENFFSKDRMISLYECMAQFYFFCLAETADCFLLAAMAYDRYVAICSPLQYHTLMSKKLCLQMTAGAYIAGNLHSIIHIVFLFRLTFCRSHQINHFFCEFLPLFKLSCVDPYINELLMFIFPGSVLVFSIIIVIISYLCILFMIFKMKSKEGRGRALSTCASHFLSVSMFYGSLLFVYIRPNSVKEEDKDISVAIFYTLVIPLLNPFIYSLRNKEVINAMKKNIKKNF
Summary of the method: as §1

[12] = molecular target: UniProt L7N1Y8
Summary of the method: as §1

[13] = molecular target: UniProt Q7TR75
Summary of the method: as §1

[14] = molecular target: T12, UniProt Q7TRA1
T12 sequence (whole entry): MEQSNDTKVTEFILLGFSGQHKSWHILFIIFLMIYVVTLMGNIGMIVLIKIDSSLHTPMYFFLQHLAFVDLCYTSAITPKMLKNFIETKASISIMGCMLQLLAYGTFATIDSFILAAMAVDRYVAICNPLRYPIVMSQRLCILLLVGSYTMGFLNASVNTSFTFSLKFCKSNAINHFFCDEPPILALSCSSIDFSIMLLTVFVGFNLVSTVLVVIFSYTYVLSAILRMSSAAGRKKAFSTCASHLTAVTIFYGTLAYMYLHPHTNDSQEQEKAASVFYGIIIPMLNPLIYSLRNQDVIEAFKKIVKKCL
Summary of the method: as §1

[15] = molecular target: T13, UniProt Q7TRA2
T13 sequence (whole entry): T12 sequence (whole entry) with S18A, I86T, I94F, M95I, S112C, V208L, T219I, V221I, V305A
Summary of the method: as §1

[16] = molecular target: UniProt Q7TRB8
Summary of the method: as §1
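Further: active if original authors judged signal statistically different from baseline.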

Sequence of UniProt Q7TR75 (Q7TR75 as listed by the source): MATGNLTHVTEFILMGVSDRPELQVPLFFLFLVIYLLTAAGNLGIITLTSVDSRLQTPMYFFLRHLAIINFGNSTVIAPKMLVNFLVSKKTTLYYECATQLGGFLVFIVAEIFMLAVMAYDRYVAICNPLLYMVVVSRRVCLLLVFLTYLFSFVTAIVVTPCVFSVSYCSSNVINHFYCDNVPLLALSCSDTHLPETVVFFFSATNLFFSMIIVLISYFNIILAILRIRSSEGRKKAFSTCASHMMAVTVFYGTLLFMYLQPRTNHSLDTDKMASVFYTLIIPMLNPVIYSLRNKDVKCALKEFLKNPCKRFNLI
Sequence of UniProt L7N1Y8 (L7N1Y8 as listed by the source): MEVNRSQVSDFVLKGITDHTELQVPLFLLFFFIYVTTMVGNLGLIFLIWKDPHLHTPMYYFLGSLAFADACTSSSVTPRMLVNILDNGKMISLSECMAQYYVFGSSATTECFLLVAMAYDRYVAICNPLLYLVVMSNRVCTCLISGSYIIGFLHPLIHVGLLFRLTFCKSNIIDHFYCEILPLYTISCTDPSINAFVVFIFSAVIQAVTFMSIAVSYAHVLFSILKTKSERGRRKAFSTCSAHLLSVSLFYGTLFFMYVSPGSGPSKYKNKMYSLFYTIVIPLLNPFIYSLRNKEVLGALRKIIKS
Sequence of UniProt Q7TRB8 (Q7TRB8 as listed by the source): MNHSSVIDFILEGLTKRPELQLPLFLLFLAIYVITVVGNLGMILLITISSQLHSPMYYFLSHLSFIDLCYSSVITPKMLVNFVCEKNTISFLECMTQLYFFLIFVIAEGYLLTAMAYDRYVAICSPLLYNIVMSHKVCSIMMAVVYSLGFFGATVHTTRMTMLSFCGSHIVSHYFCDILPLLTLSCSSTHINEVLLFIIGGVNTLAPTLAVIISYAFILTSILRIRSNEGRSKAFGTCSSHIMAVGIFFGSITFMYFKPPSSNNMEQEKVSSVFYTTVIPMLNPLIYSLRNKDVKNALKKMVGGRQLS

## CC1=CCC2CC1C2(C)C (stereo not drawn)
[1]
  odorant receptor agonist call: inactive

## CCCC(=O)C(C)=O
[1]
  odorant receptor agonist call: inactive
[2]
  odorant receptor agonist call: inactive
[3]
  odorant receptor agonist call: inactive
[4]
  odorant receptor agonist call: inactive
[5]
  odorant receptor agonist call: inactive
[6]
  odorant receptor agonist call: inactive
[7]
  odorant receptor agonist call: inactive
[8]
  odorant receptor agonist call: inactive
[9]
  odorant receptor agonist call: inactive
[10]
  odorant receptor agonist call: inactive

## CCCCCCCC(C)=O
[1]
  odorant receptor agonist call: inactive
[2]
  odorant receptor agonist call: inactive
[3]
  odorant receptor agonist call: inactive
[4]
  odorant receptor agonist call: inactive
[5]
  odorant receptor agonist call: inactive
[6]
  odorant receptor agonist call: inactive
[7]
  odorant receptor agonist call: inactive
[8]
  odorant receptor agonist call: inactive
[9]
  odorant receptor agonist call: inactive
[10]
  odorant receptor agonist call: inactive

## CCCCOC
[1]
  odorant receptor agonist call: inactive

## CCC(=O)OC
[1]
  odorant receptor agonist call: inactive

## COc1cnccn1
[1]
  odorant receptor agonist call: inactive
[11]
  odorant receptor agonist call: active
[2]
  odorant receptor agonist call: inactive
[3]
  odorant receptor agonist call: inactive
[4]
  odorant receptor agonist call: inactive
[5]
  odorant receptor agonist call: inactive
[8]
  odorant receptor agonist call: inactive

## CCCC(=O)OCC
[1]
  odorant receptor agonist call: inactive

## CCCCCC=O
[1]
  odorant receptor agonist call: inactive
[2]
  odorant receptor agonist call: inactive
[3]
  odorant receptor agonist call: inactive
[4]
  odorant receptor agonist call: inactive
[5]
  odorant receptor agonist call: inactive
[6]
  odorant receptor agonist call: inactive
[7]
  odorant receptor agonist call: inactive
[8]
  odorant receptor agonist call: inactive
[9]
  odorant receptor agonist call: inactive
[10]
  odorant receptor agonist call: inactive

## CCc1nccnc1CC
[1]
  odorant receptor agonist call: inactive
[11]
  odorant receptor agonist call: active
[2]
  odorant receptor agonist call: inactive
[3]
  odorant receptor agonist call: inactive
[4]
  odorant receptor agonist call: inactive
[5]
  odorant receptor agonist call: inactive
[8]
  odorant receptor agonist call: inactive

## C=CCCCCCC
[1]
  odorant receptor agonist call: inactive

## CCCOC(=O)CCC
[1]
  odorant receptor agonist call: inactive

## CCCCC(C)=O
[1]
  odorant receptor agonist call: inactive
[2]
  odorant receptor agonist call: inactive
[3]
  odorant receptor agonist call: inactive
[4]
  odorant receptor agonist call: inactive
[5]
  odorant receptor agonist call: inactive
[6]
  odorant receptor agonist call: inactive
[7]
  odorant receptor agonist call: inactive
[8]
  odorant receptor agonist call: inactive
[9]
  odorant receptor agonist call: inactive
[10]
  odorant receptor agonist call: inactive

## CCC(=O)OC(C)(C)C
[1]
  odorant receptor agonist call: inactive

## CCCC(=O)OC
[1]
  odorant receptor agonist call: inactive

## CCCCCCCCCC(=O)[O-].[H+]
[1]
  odorant receptor agonist call: inactive
[2]
  odorant receptor agonist call: inactive
[3]
  odorant receptor agonist call: inactive
[4]
  odorant receptor agonist call: inactive
[5]
  odorant receptor agonist call: inactive
[6]
  odorant receptor agonist call: inactive
[7]
  odorant receptor agonist call: inactive
[8]
  odorant receptor agonist call: inactive
[9]
  odorant receptor agonist call: inactive
[10]
  odorant receptor agonist call: inactive

## CC(C)CN
[1]
  odorant receptor agonist call: inactive

## CCCCOC(=O)CCC
[1]
  odorant receptor agonist call: inactive

## CCC(C)c1nccnc1OC (stereo not drawn)
[1]
  odorant receptor agonist call: inactive
[11]
  odorant receptor agonist call: active
[2]
  odorant receptor agonist call: inactive
[3]
  odorant receptor agonist call: inactive
[4]
  odorant receptor agonist call: inactive
[5]
  odorant receptor agonist call: inactive
[8]
  odorant receptor agonist call: inactive

## O=c1ccc2ccccc2o1
[1]
  odorant receptor agonist call: active
[12]
  odorant receptor agonist call: active
[2]
  odorant receptor agonist call: active
[6]
  odorant receptor agonist call: active
[7]
  odorant receptor agonist call: active
[13]
  odorant receptor agonist call: active
[14]
  odorant receptor agonist call: inactive
[15]
  odorant receptor agonist call: inactive
[9]
  odorant receptor agonist call: active
[16]
  odorant receptor agonist call: active
[10]
  odorant receptor agonist call: active

## OCc1ccccc1
[1]
  odorant receptor agonist call: inactive
